Results as given in ChEMBL document CHEMBL1921792, “Synthesis and anticonvulsant activity of trans- and cis-2-(2,6-dimethylphenoxy)-N-(2- or 4-hydroxycyclohexyl)acetamides and their amine analogs” (Bioorg Med Chem, 2011).

Columns and labels:
Rattus norvegicus [1] = test: Neurotoxicity in rat assessed as neurological deficit at 125 mg/kg, po after 2 hrs; format: toxicity, organism-based; design: dose 125 mg/kg, route oral; details: in vivo
Outline: (§1)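 Rats given the compound, suspended in 0.5% methylcellulose, by the stated route and dose. Neurological deficit was recorded at the listed times as ataxia and loss of placing response and muscle tone. Reported as number of rats showing toxicity/number tested.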

Rattus norvegicus [2] = test: Neurotoxicity in rat assessed as neurological deficit at 125 mg/kg, po after 4 hrs; format: toxicity, organism-based; design: dose 125 mg/kg, route oral; details: in vivo; outline: as §1
Rattus norvegicus [3] = test: Neurotoxicity in rat assessed as neurological deficit at 125 mg/kg, po after 6 hrs; format: toxicity, organism-based; design: dose 125 mg/kg, route oral; details: in vivo; outline: as §1
Rattus norvegicus [4] = test: Neurotoxicity in rat assessed as neurological deficit at 125 mg/kg, po after 8 hrs; format: toxicity, organism-based; design: dose 125 mg/kg, route oral; details: in vivo; outline: as §1
Rattus norvegicus [5] = test: Neurotoxicity in rat assessed as neurological deficit at 125 mg/kg, po after 24 hrs; format: toxicity, organism-based; design: dose 125 mg/kg, route oral; details: in vivo; outline: as §1
Rattus norvegicus [6] = test: Neurotoxicity in rat assessed as neurological deficit at 250 mg/kg, po after 0.25 hrs; format: toxicity, organism-based; design: dose 250 mg/kg, route oral; details: in vivo; outline: as §1
Rattus norvegicus [7] = test: Neurotoxicity in rat assessed as neurological deficit at 250 mg/kg, po after 0.5 hrs; format: toxicity, organism-based; design: dose 250 mg/kg, route oral; details: in vivo; outline: as §1
Rattus norvegicus [8] = test: Neurotoxicity in rat assessed as neurological deficit at 250 mg/kg, po after 1 hr; format: toxicity, organism-based; design: dose 250 mg/kg, route oral; details: in vivo; outline: as §1
Rattus norvegicus [9] = test: Neurotoxicity in rat assessed as neurological deficit at 250 mg/kg, po after 2 hrs; format: toxicity, organism-based; design: dose 250 mg/kg, route oral; details: in vivo; outline: as §1
Rattus norvegicus [10] = test: Neurotoxicity in rat assessed as neurological deficit at 250 mg/kg, po after 4 hrs; format: toxicity, organism-based; design: dose 250 mg/kg, route oral; details: in vivo; outline: as §1
Rattus norvegicus [11] = test: Neurotoxicity in rat assessed as neurological deficit at 250 mg/kg, po after 6 hrs; format: toxicity, organism-based; design: dose 250 mg/kg, route oral; details: in vivo; outline: as §1
Rattus norvegicus [12] = test: Neurotoxicity in rat assessed as neurological deficit at 250 mg/kg, po after 8 hrs; format: toxicity, organism-based; design: dose 250 mg/kg, route oral; details: in vivo; outline: as §1
Rattus norvegicus [13] = test: Neurotoxicity in rat assessed as neurological deficit at 250 mg/kg, po after 24 hrs; format: toxicity, organism-based; design: dose 250 mg/kg, route oral; details: in vivo; outline: as §1
Rattus norvegicus [14] = test: Neurotoxicity in rat assessed as neurological deficit at 500 mg/kg, po after 0.25 hrs; format: toxicity, organism-based; design: dose 500 mg/kg, route oral; details: in vivo; outline: as §1
Rattus norvegicus [15] = test: Neurotoxicity in rat assessed as neurological deficit at 500 mg/kg, po after 0.5 hrs; format: toxicity, organism-based; design: dose 500 mg/kg, route oral; details: in vivo; outline: as §1
Rattus norvegicus [16] = test: Neurotoxicity in rat assessed as neurological deficit at 500 mg/kg, po after 1 hr; format: toxicity, organism-based; design: dose 500 mg/kg, route oral; details: in vivo; outline: as §1
Rattus norvegicus [17] = test: Neurotoxicity in rat assessed as neurological deficit at 500 mg/kg, po after 2 hrs; format: toxicity, organism-based; design: dose 500 mg/kg, route oral; details: in vivo; outline: as §1
Rattus norvegicus [18] = test: Neurotoxicity in rat assessed as neurological deficit at 500 mg/kg, po after 4 hrs; format: toxicity, organism-based; design: dose 500 mg/kg, route oral; details: in vivo
Outline: (§2)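 Rats dosed orally with test agent suspended in 0.5% methylcellulose and observed for up to 24 h (time-to-peak-effect design). Neurological deficit was scored as ataxia with loss of placing response and muscle tone. Two rats per dose per time point; results given as number toxic/number tested.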

Rattus norvegicus [19] = test: Neurotoxicity in rat assessed as neurological deficit at 500 mg/kg, po after 6 hrs; format: toxicity, organism-based; design: dose 500 mg/kg, route oral; details: in vivo; outline: as §2
Rattus norvegicus [20] = test: Neurotoxicity in rat assessed as neurological deficit at 500 mg/kg, po after 8 hrs; format: toxicity, organism-based; design: dose 500 mg/kg, route oral; details: in vivo; outline: as §2
Rattus norvegicus [21] = test: Neurotoxicity in rat assessed as neurological deficit at 500 mg/kg, po after 24 hrs; format: toxicity, organism-based; design: dose 500 mg/kg, route oral; details: in vivo; outline: as §1
Mus musculus [22] = test: Neurotoxicity in mouse assessed as inability to maintain equilibrium on rotarod at 130 mg/kg, ip after 0.25 hrs using rotarod test; format: toxicity, organism-based; design: dose 130 mg/kg, route intraperitoneal; details: in vivo
Outline: (§3)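 Drug given ip to mice as a suspension in 0.5% methylcellulose. At the stated time after dosing, each mouse was placed on a 1 inch knurled rod turning at 6 rpm. Neurotoxicity = inability to stay balanced at least 1 min in each of three trials. Scored as animals toxic/animals tested in small groups.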

Mus musculus [23] = test: Neurotoxicity in mouse assessed as inability to maintain equilibrium on rotarod at 130 mg/kg, ip after 0.5 hrs using rotarod test; format: toxicity, organism-based; design: dose 130 mg/kg, route intraperitoneal; details: in vivo; outline: as §3
Mus musculus [24] = test: Neurotoxicity in mouse assessed as inability to maintain equilibrium on rotarod at 130 mg/kg, ip after 1 hr by rotarod test; format: toxicity, organism-based; design: dose 130 mg/kg, route intraperitoneal; details: in vivo; outline: as §3
Mus musculus [25] = test: Neurotoxicity in mouse assessed as inability to maintain equilibrium on rotarod at 130 mg/kg, ip after 2 hrs using rotarod test; format: toxicity, organism-based; design: dose 130 mg/kg, route intraperitoneal; details: in vivo; outline: as §3
Mus musculus [26] = test: Anticonvulsant activity in ip dosed mouse assessed as time to show peak effect of protection against maximal electric shock-induced seizures; format: functional
Outline: (§4)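 Time-to-peak-effect assay: MES protection read at 0.25–4 h after dosing. Mice ip (60–130 mg/kg), rats po (15 or 30 mg/kg) or ip (30 mg/kg). Groups of 4–8; result is protected/tested.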

Rattus norvegicus [27] = test: Anticonvulsant activity in po dosed rat assessed as time to show peak effect of protection against maximal electric shock-induced seizures; format: functional; outline: as §4

In the case of `Cc1cccc(C)c1OCC(=O)NC1CCCCC1O.Cl` (racemic; 1), the Activity (Rattus norvegicus [1]) is reported as “Non-toxic”, the Activity (Rattus norvegicus [2]) is reported as “Non-toxic” and the Activity (Rattus norvegicus [3]) is reported as “Non-toxic”. The Activity (Rattus norvegicus [4]) was “Non-toxic”, the Activity (Rattus norvegicus [5]) was “Non-toxic” and the Activity (Rattus norvegicus [6]) was “Non-toxic”. The Activity (Rattus norvegicus [7]) was “Non-toxic”, the Activity (Rattus norvegicus [8]) was “Non-toxic” and the Activity (Rattus norvegicus [9]) was “Non-toxic”. The Activity (Rattus norvegicus [10]) was “Non-toxic”, the Activity (Rattus norvegicus [11]) was “Non-toxic” and the Activity (Rattus norvegicus [12]) was “Non-toxic”. The Activity (Rattus norvegicus [13]) was “Non-toxic”, the Activity (Rattus norvegicus [14]) was “Non-toxic” and the Activity (Rattus norvegicus [15]) was “Non-toxic”. For the same molecule, the Activity (Rattus norvegicus [16]) was “Non-toxic”, the Activity (Rattus norvegicus [17]) was “Non-toxic” and the Activity (Rattus norvegicus [18]) was “Non-toxic”. The Activity (Rattus norvegicus [19]) was “Non-toxic”, the Activity (Rattus norvegicus [20]) was “Non-toxic” and the Activity (Rattus norvegicus [21]) was “Non-toxic”. For the same molecule, the Activity (Mus musculus [22]) was “Toxic”, the Activity (Mus musculus [23]) was “Non-toxic” and the Activity (Mus musculus [24]) was “Non-toxic”. For the same molecule, the Activity (Mus musculus [25]) was “Non-toxic”, the Time (Mus musculus [26]) was 0.25 h and the Time (Rattus norvegicus [27]) was 0.25 h.
